Source: ChEMBL document CHEMBL1649571, “In vitro activity of TR-700, the active ingredient of the antibacterial prodrug TR-701, a novel oxazolidinone antibacterial agent” (2009)
Converted amounts (≈) assume the structure as drawn.

Key:
Format in all cases: functional
Parvimonas micra = assay: Antibacterial activity against Peptostreptococcus micros by CLSI M11-A7 agar dilution method
In short: (§1)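 Recent (2005 to 2008) clinical isolates. Anaerobes grown 48 h in an anaerobic glove box, with inoculum suspensions made in prereduced broth inside the box. A Steers replicator stamped the inoculum onto drug-supplemented agar. After absorption, plates were incubated 48 h at 37°C, then removed from the box and the MIC read. QC strains were run against the CLSI ranges.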

[1] = test system: Porphyromonas asaccharolytica; assay: Antibacterial activity against Porphyromonas asaccharolytica by CLSI M11-A7 agar dilution method; in short: as §1
Bacteroides ovatus = assay: Antibacterial activity against Bacteroides ovatus by CLSI M11-A7 agar dilution method; in short: as §1
Bacteroides fragilis = assay: Antibacterial activity against Bacteroides fragilis by CLSI M11-A7 agar dilution method; in short: as §1
[2] = test system: Peptostreptococcus anaerobius; assay: Antibacterial activity against Peptostreptococcus anaerobius by CLSI M11-A7 agar dilution method; in short: as §1
Phocaeicola vulgatus = assay: Antibacterial activity against Bacteroides vulgatus by CLSI M11-A7 agar dilution method; in short: as §1
Prevotella sp. = assay: Antibacterial activity against Prevotella sp. by CLSI M11-A7 agar dilution method; in short: as §1
Clostridium perfringens = assay: Antibacterial activity against Clostridium perfringens by CLSI M11-A7 agar dilution method
In short: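 Reference agar dilution MIC on recent (2005–2008) clinical isolates. Cultures grown 48 h in an anaerobic glove box; inoculum suspended in prereduced broth inside the box and stamped by Steers replicator onto drug-supplemented agar. Plates incubated 48 h at 37°C before MIC reading. QC strains run alongside, required to fall within CLSI ranges.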

[3] = test system: Bacteroides thetaiotaomicron; assay: Antibacterial activity against Bacteroides thetaiotaomicron by CLSI M11-A7 agar dilution method; in short: as §1
[4] = test system: Staphylococcus epidermidis; assay: Antibacterial activity against methicillin-resistant Staphylococcus epidermidis by CLSI M7-A7 broth microdilution method
In short: (§2)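 Reference broth microdilution MIC under aerobic conditions on recent (2005–2008) clinical isolates from U.S. and non-U.S. sites. QC strains run alongside, required to fall within published CLSI ranges.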

Staphylococcus aureus [5] = assay: Antibacterial activity against community-acquired methicillin-resistant Staphylococcus aureus by CLSI M7-A7 broth microdilution method; in short: as §2
[6] = test system: Staphylococcus epidermidis; assay: Antibacterial activity against methicillin-susceptible Staphylococcus epidermidis by CLSI M7-A7 broth microdilution method
Staphylococcus aureus [7] = assay: Antibacterial activity against methicillin-susceptible Staphylococcus aureus by CLSI M7-A7 broth microdilution method; in short: as §2
Staphylococcus aureus [8] = assay: Antibacterial activity against methicillin-resistant Staphylococcus aureus by CLSI M7-A7 broth microdilution method; in short: as §2
Streptococcus pyogenes = assay: Antibacterial activity against Streptococcus pyogenes by CLSI M7-A7 broth microdilution broth microdilution method; in short: as §2
Enterococcus faecium [9] = assay: Antibacterial activity against vancomycin-susceptible Enterococcus faecium by CLSI M7-A7 broth microdilution method; in short: as §2
Streptococcus pneumoniae [10] = assay: Antibacterial activity against penicillin-resistant Streptococcus pneumoniae by CLSI M7-A7 broth microdilution method; in short: as §2
Streptococcus pneumoniae [11] = assay: Antibacterial activity against penicillin-intermediate Streptococcus pneumoniae by CLSI M7-A7 broth microdilution method; in short: as §2
Streptococcus agalactiae = assay: Antibacterial activity against Streptococcus agalactiae by CLSI M7-A7 broth microdilution method; in short: as §2
Enterococcus faecium [12] = assay: Antibacterial activity against vancomycin-resistant Enterococcus faecium by CLSI M7-A7 broth microdilution method; in short: as §2
Enterococcus faecalis [13] = assay: Antibacterial activity against vancomycin-susceptible Enterococcus faecalis by CLSI M7-A7 broth microdilution method; in short: as §2
Streptococcus pneumoniae [14] = assay: Antibacterial activity against penicillin-susceptible Streptococcus pneumoniae by CLSI M7-A7 broth microdilution method; in short: as §2
Enterococcus faecalis [15] = assay: Antibacterial activity against vancomycin-resistant Enterococcus faecalis by CLSI M7-A7 broth microdilution method; in short: as §2

For `C[C@@H](O)[C@H]1C(=O)N2C(C(=O)O)=C(SCCNC=N)C[C@H]12` [IMIPENEM ANHYDROUS], the MIC (Parvimonas micra) was no more than 0.03 µg/mL, the MIC50 (Parvimonas micra) was no more than 0.03 µg/mL and the MIC90 (Parvimonas micra) was no more than 0.03 µg/mL. The MIC [1] was no more than 0.03 µg/mL, the MIC50 [1] was less than 0.03 µg/mL and the MIC90 [1] was 0.06 µg/mL (≈ 0.2 µM). For the same molecule, the MIC50 (Bacteroides ovatus) was 0.25 µg/mL (≈ 0.835 µM), the MIC90 (Bacteroides ovatus) was 0.5 µg/mL (≈ 1.67 µM) and the MIC (Bacteroides fragilis) was 0.12 µg/mL (≈ 0.401 µM). For the same molecule, the MIC50 (Bacteroides fragilis) was 0.12 µg/mL (≈ 0.401 µM), the MIC90 (Bacteroides fragilis) was 0.5 µg/mL (≈ 1.67 µM) and the MIC50 [2] was 0.06 µg/mL (≈ 0.2 µM). It also gave an MIC90 [2] of 1 µg/mL (≈ 3.34 µM), an MIC (Phocaeicola vulgatus) of 0.25 µg/mL (≈ 0.835 µM) and an MIC50 (Phocaeicola vulgatus) of 0.25 µg/mL (≈ 0.835 µM). The MIC90 (Phocaeicola vulgatus) was 0.5 µg/mL (≈ 1.67 µM), the MIC50 (Prevotella sp.) was no more than 0.06 µg/mL and the MIC90 (Prevotella sp.) was 1 µg/mL (≈ 3.34 µM). It also gave an MIC50 (Clostridium perfringens) of 0.12 µg/mL (≈ 0.401 µM), an MIC90 (Clostridium perfringens) of 0.5 µg/mL (≈ 1.67 µM) and an MIC50 [3] of 0.5 µg/mL (≈ 1.67 µM). It also gave an MIC90 [3] of 1 µg/mL (≈ 3.34 µM).

Work on `Cc1onc(-c2ccccc2)c1C(=O)N[C@@H]1C(=O)N2[C@@H]1SC(C)(C)[C@@H]2C(=O)O` [OXACILLIN] yielded an MIC50 [4] of 16 µg/mL (≈ 39.9 µM), an MIC90 [4] greater than 32 µg/mL and an MIC50 (Staphylococcus aureus [5]) of 32 µg/mL (≈ 79.7 µM). The MIC90 (Staphylococcus aureus [5]) was 32 µg/mL (≈ 79.7 µM), the MIC50 [6] was 0.12 µg/mL (≈ 0.299 µM) and the MIC90 [6] was 0.25 µg/mL (≈ 0.623 µM). The MIC50 (Staphylococcus aureus [7]) was 0.25 µg/mL (≈ 0.623 µM), the MIC90 (Staphylococcus aureus [7]) was 0.5 µg/mL (≈ 1.25 µM) and the MIC50 (Staphylococcus aureus [8]) was 32 µg/mL (≈ 79.7 µM). For the same molecule, the MIC90 (Staphylococcus aureus [8]) was 32 µg/mL (≈ 79.7 µM).

In the case of `CN[C@H](CC(C)C)C(=O)N[C@H]1C(=O)N[C@@H](CC(N)=O)C(=O)N[C@H]2C(=O)N[C@H]3C(=O)N[C@H](C(=O)N[C@H](C(=O)O)c4cc(O)cc(O)c4-c4cc3ccc4O)[C@H](O)c3ccc(c(Cl)c3)Oc3cc2cc(c3O[C@@H]2O[C@H](CO)[C@@H](O)[C@H](O)[C@H]2O[C@H]2C[C@](C)(N)[C@H](O)[C@H](C)O2)Oc2ccc(cc2Cl)[C@H]1O` [VANCOMYCIN], the MIC50 (Streptococcus pyogenes) is reported as 0.5 µg/mL (≈ 0.345 µM), the MIC90 (Streptococcus pyogenes) is reported as 0.5 µg/mL (≈ 0.345 µM) and the MIC50 (Enterococcus faecium [9]) is reported as 1 µg/mL (≈ 0.69 µM). The MIC90 (Enterococcus faecium [9]) was 1 µg/mL (≈ 0.69 µM), the MIC50 (Streptococcus pneumoniae [10]) was 0.25 µg/mL (≈ 0.173 µM) and the MIC90 (Streptococcus pneumoniae [10]) was 0.5 µg/mL (≈ 0.345 µM). It also gave an MIC (Streptococcus pneumoniae [11]) of 0.25 µg/mL (≈ 0.173 µM), an MIC50 (Streptococcus pneumoniae [11]) of 0.25 µg/mL (≈ 0.173 µM) and an MIC90 (Streptococcus pneumoniae [11]) of 0.5 µg/mL (≈ 0.345 µM). The MIC50 (Streptococcus agalactiae) was 0.5 µg/mL (≈ 0.345 µM), the MIC90 (Streptococcus agalactiae) was 0.5 µg/mL (≈ 0.345 µM) and the MIC50 [4] was 2 µg/mL (≈ 1.38 µM). It also gave an MIC90 [4] of 2 µg/mL (≈ 1.38 µM), an MIC50 (Enterococcus faecium [12]) greater than 32 µg/mL and an MIC90 (Enterococcus faecium [12]) greater than 32 µg/mL. For the same molecule, the MIC50 (Enterococcus faecalis [13]) was 1 µg/mL (≈ 0.69 µM), the MIC90 (Enterococcus faecalis [13]) was 2 µg/mL (≈ 1.38 µM) and the MIC50 (Streptococcus pneumoniae [14]) was 0.25 µg/mL (≈ 0.173 µM). The MIC90 (Streptococcus pneumoniae [14]) was 0.5 µg/mL (≈ 0.345 µM), the MIC50 (Staphylococcus aureus [5]) was 4 µg/mL (≈ 2.76 µM) and the MIC90 (Staphylococcus aureus [5]) was 4 µg/mL (≈ 2.76 µM). The MIC50 [6] was 2 µg/mL (≈ 1.38 µM), the MIC90 [6] was 2 µg/mL (≈ 1.38 µM) and the MIC50 (Staphylococcus aureus [7]) was 1 µg/mL (≈ 0.69 µM). It also gave an MIC90 (Staphylococcus aureus [7]) of 1 µg/mL (≈ 0.69 µM), an MIC50 (Staphylococcus aureus [8]) of 1 µg/mL (≈ 0.69 µM) and an MIC90 (Staphylococcus aureus [8]) of 1 µg/mL (≈ 0.69 µM). It also gave an MIC50 (Enterococcus faecalis [15]) greater than 32 µg/mL and an MIC90 (Enterococcus faecalis [15]) greater than 32 µg/mL.
